# Measured values taken from ChEMBL document CHEMBL4699643, “γ-Ketobenzyl-Modified Nucleoside Triphosphate Prodrugs as Potential Antivirals” (J Med Chem, 2020).
# Tested on: not listed separately
# Experiment: Stability in pH 7.3 PBS assessed as pig liver esterase mediated hydrolysis by measuring half life upto 2 hrs by HPLC analysis
# Assay type: ADME, Sus scrofa
# Conditions: not given
# Summary of the method: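 Porcine liver esterase (3 mg/mL in PB) added to compound diluted from a 6.0 mM DMSO/water solution into DMSO and 50 mM phosphate buffer, pH 7.3. Incubated at 37 °C. Timed aliquots snap-frozen in liquid nitrogen, then thawed, sonicated, centrifuged, filtered and analysed by HPLC. t½ calculated as for chemical hydrolysis.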
row,half-life [h],SMILES
1,0.167,CCCCCCCCCCCCCCCCCC(=O)Oc1ccc(COP(=O)(OCc2ccc(C(=O)CCCCCCCCCCCCCCCCC)cc2)OP(=O)(O)OP(=O)(O)OC[C@@H]2C=C[C@H](n3cc(C)c(=O)[nH]c3=O)O2)cc1 (stereo partly drawn)
2,0.167,CCCCCCCCCCCCCCCCCC(=O)Oc1ccc(COP(=O)(OCc2ccc(C(=O)CCCCCCCCC)cc2)OP(=O)(O)OP(=O)(O)OC[C@@H]2C=C[C@H](n3cc(C)c(=O)[nH]c3=O)O2)cc1 (stereo partly drawn)
3,0.167,CCCCCCCCCCCCCCCCCC(=O)c1ccc(COP(=O)(OCc2ccc(OC(=O)CCCCCC)cc2)OP(=O)(O)OP(=O)(O)OC[C@@H]2C=C[C@H](n3cc(C)c(=O)[nH]c3=O)O2)cc1 (stereo partly drawn)

# Tested on: not listed separately
# Experiment: Prodrug conversion in human CEM/0 cell extract assessed as gamma-kb-d4TTP formation by RP18-HPLC analysis
# Assay type: ADME, tissue-based
# Conditions: ccrf-cem
# Summary of the method: (§1)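 Extract preparation: CEM CD4⁺ T-cells grown in RPMI-1640 to ~3 × 10⁶ cells/mL, washed in cold PB, resuspended at 10⁸ cells/mL, sonicated, clarified at 10,000 rpm and stored at −80 °C. Compounds from 50 mM DMSO stock (diluted to 6.0 mM in DMSO) incubated in the extract. Reactions stopped with THF, put on ice, centrifuged and filtered.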
row,Drug metabolism,SMILES
1,Metabolite_Detected,CCCCCCCCCCCCCCCCCC(=O)Oc1ccc(COP(=O)(OCc2ccc(C(=O)CCCCCCCCCCCCCCCCC)cc2)OP(=O)(O)OP(=O)(O)OC[C@@H]2C=C[C@H](n3cc(C)c(=O)[nH]c3=O)O2)cc1 (stereo partly drawn)
2,Metabolite_Detected,CCCCCCCCCCCCCCCCCC(=O)Oc1ccc(COP(=O)(OCc2ccc(C(=O)CCCCCCCCC)cc2)OP(=O)(O)OP(=O)(O)OC[C@@H]2C=C[C@H](n3cc(C)c(=O)[nH]c3=O)O2)cc1 (stereo partly drawn)
3,Metabolite_Detected,CCCCCCCCCCCCCCCCCC(=O)c1ccc(COP(=O)(OCc2ccc(OC(=O)CCCCCC)cc2)OP(=O)(O)OP(=O)(O)OC[C@@H]2C=C[C@H](n3cc(C)c(=O)[nH]c3=O)O2)cc1 (stereo partly drawn)

# Tested on: Human immunodeficiency virus 2
# Experiment: Antiviral activity against HIV2 ROD infected in human CEM/0 cells assessed as inhibition of virus-induced syncytia cell formation measured after 4 to 5 days by microscopic analysis
# Conditions: Human immunodeficiency virus 2, ISOLATE ROD, CCRF-CEM
row,EC50 [nM],SMILES
1,830,CCCCCCCCCCCCCCCCCC(=O)Oc1ccc(COP(=O)(OCc2ccc(C(=O)CCCCCCCCCCCCCCCCC)cc2)OP(=O)(O)OP(=O)(O)OC[C@@H]2C=C[C@H](n3cc(C)c(=O)[nH]c3=O)O2)cc1 (stereo partly drawn)
2,780,CCCCCCCCCCCCCCCCCC(=O)Oc1ccc(COP(=O)(OCc2ccc(C(=O)CCCCCCCCC)cc2)OP(=O)(O)OP(=O)(O)OC[C@@H]2C=C[C@H](n3cc(C)c(=O)[nH]c3=O)O2)cc1 (stereo partly drawn)
3,1100,CCCCCCCCCCCCCCCCCC(=O)c1ccc(COP(=O)(OCc2ccc(OC(=O)CCCCCC)cc2)OP(=O)(O)OP(=O)(O)OC[C@@H]2C=C[C@H](n3cc(C)c(=O)[nH]c3=O)O2)cc1 (stereo partly drawn)

# Tested on: not listed separately
# Experiment: Cytotoxicity against human CEM/0 CD4+ T cells assessed as reduction in cell viability
# Assay type: cell-based, CCRF-CEM
# Conditions: not given
# Summary of the method: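 Cytostatic readout: CC₅₀ is the compound concentration inhibiting CEM CD4⁺ T-cell proliferation by 50%. Values are the mean ± SD of n = 2−3 independent experiments.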
row,SMILES,CC50 [nM]
1,CCCCCCCCCCCCCCCCCC(=O)Oc1ccc(COP(=O)(OCc2ccc(C(=O)CCCCCCCCCCCCCCCCC)cc2)OP(=O)(O)OP(=O)(O)OC[C@@H]2C=C[C@H](n3cc(C)c(=O)[nH]c3=O)O2)cc1 (stereo partly drawn),28000
2,CCCCCCCCCCCCCCCCCC(=O)Oc1ccc(COP(=O)(OCc2ccc(C(=O)CCCCCCCCC)cc2)OP(=O)(O)OP(=O)(O)OC[C@@H]2C=C[C@H](n3cc(C)c(=O)[nH]c3=O)O2)cc1 (stereo partly drawn),35000
3,CCCCCCCCCCCCCCCCCC(=O)c1ccc(COP(=O)(OCc2ccc(OC(=O)CCCCCC)cc2)OP(=O)(O)OP(=O)(O)OC[C@@H]2C=C[C@H](n3cc(C)c(=O)[nH]c3=O)O2)cc1 (stereo partly drawn),34000

# Tested on: not listed separately
# Experiment: Prodrug conversion in PBS buffer at pH 7.3 assessed as pig liver esterase-mediated cleavage of ketobenzyl-residue measured over 800 hrs by HPLC analysis
# Assay type: ADME, Sus scrofa
# Conditions: pH 7.3, 800 h
row,Drug metabolism,SMILES
1,Metabolite_Notdetected,CCCCCCCCCCCCCCCCCC(=O)Oc1ccc(COP(=O)(OCc2ccc(C(=O)CCCCCCCCCCCCCCCCC)cc2)OP(=O)(O)OP(=O)(O)OC[C@@H]2C=C[C@H](n3cc(C)c(=O)[nH]c3=O)O2)cc1 (stereo partly drawn)
2,Metabolite_Notdetected,CCCCCCCCCCCCCCCCCC(=O)Oc1ccc(COP(=O)(OCc2ccc(C(=O)CCCCCCCCC)cc2)OP(=O)(O)OP(=O)(O)OC[C@@H]2C=C[C@H](n3cc(C)c(=O)[nH]c3=O)O2)cc1 (stereo partly drawn)
3,Metabolite_Notdetected,CCCCCCCCCCCCCCCCCC(=O)c1ccc(COP(=O)(OCc2ccc(OC(=O)CCCCCC)cc2)OP(=O)(O)OP(=O)(O)OC[C@@H]2C=C[C@H](n3cc(C)c(=O)[nH]c3=O)O2)cc1 (stereo partly drawn)

# Tested on: not listed separately
# Experiment: Prodrug conversion in human CEM/0 cell extract assessed as NTP formation by RP18-HPLC analysis
# Assay type: ADME, tissue-based
# Conditions: ccrf-cem
# Summary of the method: as §1
row,Drug metabolism,SMILES
1,Metabolite_Notdetected,CCCCCCCCCCCCCCCCCC(=O)Oc1ccc(COP(=O)(OCc2ccc(C(=O)CCCCCCCCCCCCCCCCC)cc2)OP(=O)(O)OP(=O)(O)OC[C@@H]2C=C[C@H](n3cc(C)c(=O)[nH]c3=O)O2)cc1 (stereo partly drawn)
2,Metabolite_Notdetected,CCCCCCCCCCCCCCCCCC(=O)Oc1ccc(COP(=O)(OCc2ccc(C(=O)CCCCCCCCC)cc2)OP(=O)(O)OP(=O)(O)OC[C@@H]2C=C[C@H](n3cc(C)c(=O)[nH]c3=O)O2)cc1 (stereo partly drawn)
3,Metabolite_Notdetected,CCCCCCCCCCCCCCCCCC(=O)c1ccc(COP(=O)(OCc2ccc(OC(=O)CCCCCC)cc2)OP(=O)(O)OP(=O)(O)OC[C@@H]2C=C[C@H](n3cc(C)c(=O)[nH]c3=O)O2)cc1 (stereo partly drawn)

# Tested on: Human immunodeficiency virus 2
# Experiment: Antiviral activity against HIV2 ROD infected in human TK-deficient […] cells assessed as inhibition of viral-induced giant cell formation incubated for 4 to 5 days by microscopy
# Conditions: Human immunodeficiency virus 2, ISOLATE ROD
row,EC50 [nM],SMILES
1,380,CCCCCCCCCCCCCCCCCC(=O)Oc1ccc(COP(=O)(OCc2ccc(C(=O)CCCCCCCCCCCCCCCCC)cc2)OP(=O)(O)OP(=O)(O)OC[C@@H]2C=C[C@H](n3cc(C)c(=O)[nH]c3=O)O2)cc1 (stereo partly drawn)
2,1100,CCCCCCCCCCCCCCCCCC(=O)Oc1ccc(COP(=O)(OCc2ccc(C(=O)CCCCCCCCC)cc2)OP(=O)(O)OP(=O)(O)OC[C@@H]2C=C[C@H](n3cc(C)c(=O)[nH]c3=O)O2)cc1 (stereo partly drawn)
3,400,CCCCCCCCCCCCCCCCCC(=O)c1ccc(COP(=O)(OCc2ccc(OC(=O)CCCCCC)cc2)OP(=O)(O)OP(=O)(O)OC[C@@H]2C=C[C@H](n3cc(C)c(=O)[nH]c3=O)O2)cc1 (stereo partly drawn)

# Tested on: not listed separately
# Experiment: Stability of compound in human CEM/0 cell extract assessed as half life by RP18-HPLC analysis
# Assay type: ADME, tissue-based, CCRF-CEM
# Conditions: not given
# Summary of the method: as §1
row,half-life [h],SMILES
1,2.1,CCCCCCCCCCCCCCCCCC(=O)Oc1ccc(COP(=O)(OCc2ccc(C(=O)CCCCCCCCCCCCCCCCC)cc2)OP(=O)(O)OP(=O)(O)OC[C@@H]2C=C[C@H](n3cc(C)c(=O)[nH]c3=O)O2)cc1 (stereo partly drawn)
2,7.8,CCCCCCCCCCCCCCCCCC(=O)Oc1ccc(COP(=O)(OCc2ccc(C(=O)CCCCCCCCC)cc2)OP(=O)(O)OP(=O)(O)OC[C@@H]2C=C[C@H](n3cc(C)c(=O)[nH]c3=O)O2)cc1 (stereo partly drawn)
3,6.9,CCCCCCCCCCCCCCCCCC(=O)c1ccc(COP(=O)(OCc2ccc(OC(=O)CCCCCC)cc2)OP(=O)(O)OP(=O)(O)OC[C@@H]2C=C[C@H](n3cc(C)c(=O)[nH]c3=O)O2)cc1 (stereo partly drawn)

# Tested on: not listed separately
# Experiment: Prodrug conversion in human CEM/0 cell extract assessed as d4TDP formation by RP18-HPLC analysis
# Assay type: ADME, tissue-based
# Conditions: ccrf-cem
# Summary of the method: as §1
row,Drug metabolism,SMILES
1,Metabolite_Detected,CCCCCCCCCCCCCCCCCC(=O)Oc1ccc(COP(=O)(OCc2ccc(C(=O)CCCCCCCCCCCCCCCCC)cc2)OP(=O)(O)OP(=O)(O)OC[C@@H]2C=C[C@H](n3cc(C)c(=O)[nH]c3=O)O2)cc1 (stereo partly drawn)
2,Metabolite_Detected,CCCCCCCCCCCCCCCCCC(=O)Oc1ccc(COP(=O)(OCc2ccc(C(=O)CCCCCCCCC)cc2)OP(=O)(O)OP(=O)(O)OC[C@@H]2C=C[C@H](n3cc(C)c(=O)[nH]c3=O)O2)cc1 (stereo partly drawn)
3,Metabolite_Detected,CCCCCCCCCCCCCCCCCC(=O)c1ccc(COP(=O)(OCc2ccc(OC(=O)CCCCCC)cc2)OP(=O)(O)OP(=O)(O)OC[C@@H]2C=C[C@H](n3cc(C)c(=O)[nH]c3=O)O2)cc1 (stereo partly drawn)

# Tested on: Human immunodeficiency virus 1
# Experiment: Antiviral activity against HIV1 3B infected in human CEM/0 cells assessed as inhibition of virus-induced syncytia cell formation measured after 4 to 5 days by microscopic analysis
# Assay type: functional, organism-based
# Conditions: Human immunodeficiency virus 1, 3B, CCRF-CEM
# Summary of the method: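 Syncytium-inhibition assay in wild-type CEM/0 or TK-deficient CEM/TK⁻ cells, ~3 × 10⁵ cells/mL, infected with 100 CCID₅₀/mL HIV-1(III_B) or HIV-2(ROD), with serial compound dilutions. Incubated 4−5 days at 37 °C in humidified CO₂ atmosphere. Giant cells scored microscopically; EC₅₀ is the concentration halving HIV-induced giant cell formation. Values are the mean ± SD of n = 2−3 independent experiments.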
row,EC50 [nM],SMILES
1,420,CCCCCCCCCCCCCCCCCC(=O)Oc1ccc(COP(=O)(OCc2ccc(C(=O)CCCCCCCCCCCCCCCCC)cc2)OP(=O)(O)OP(=O)(O)OC[C@@H]2C=C[C@H](n3cc(C)c(=O)[nH]c3=O)O2)cc1 (stereo partly drawn)
2,580,CCCCCCCCCCCCCCCCCC(=O)Oc1ccc(COP(=O)(OCc2ccc(C(=O)CCCCCCCCC)cc2)OP(=O)(O)OP(=O)(O)OC[C@@H]2C=C[C@H](n3cc(C)c(=O)[nH]c3=O)O2)cc1 (stereo partly drawn)
3,440,CCCCCCCCCCCCCCCCCC(=O)c1ccc(COP(=O)(OCc2ccc(OC(=O)CCCCCC)cc2)OP(=O)(O)OP(=O)(O)OC[C@@H]2C=C[C@H](n3cc(C)c(=O)[nH]c3=O)O2)cc1 (stereo partly drawn)

# Tested on: not listed separately
# Experiment: Chemical stability of compound assessed as half life in PBS at pH 7.3 by RP18-HPLC analysis
# Assay type: physicochemical
# Conditions: not given
# Summary of the method: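 From 50 mM DMSO stocks, diluted to 1.9 mM hydrolysis solutions in water/DMSO. Reaction started by adding phosphate buffer (50 mM, pH 7.3; 25 mM also stated). Incubated at 37 °C with time-course sampling. Starting material and products (γ-kb-NTP, d4TDP, thymine) followed by analytical rp18 HPLC, from which t½ was calculated.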
row,half-life [h],SMILES
1,11,CCCCCCCCCCCCCCCCCC(=O)Oc1ccc(COP(=O)(OCc2ccc(C(=O)CCCCCCCCCCCCCCCCC)cc2)OP(=O)(O)OP(=O)(O)OC[C@@H]2C=C[C@H](n3cc(C)c(=O)[nH]c3=O)O2)cc1 (stereo partly drawn)
2,94,CCCCCCCCCCCCCCCCCC(=O)Oc1ccc(COP(=O)(OCc2ccc(C(=O)CCCCCCCCC)cc2)OP(=O)(O)OP(=O)(O)OC[C@@H]2C=C[C@H](n3cc(C)c(=O)[nH]c3=O)O2)cc1 (stereo partly drawn)
3,109,CCCCCCCCCCCCCCCCCC(=O)c1ccc(COP(=O)(OCc2ccc(OC(=O)CCCCCC)cc2)OP(=O)(O)OP(=O)(O)OC[C@@H]2C=C[C@H](n3cc(C)c(=O)[nH]c3=O)O2)cc1 (stereo partly drawn)
